Reference: ChEMBL document CHEMBL1212904, “Discovery of pyrrole-indoline-2-ones as Aurora kinase inhibitors with a different inhibition profile” (J Med Chem, 2010)
Calls of active or inactive are those of the source. The calls are words filed in the database; no cut-off is given here.

What was measured:
[1] = target: Mitogen-activated protein kinase 14 (Homo sapiens) (UniProt Q16539); assay: Inhibition of MAPK14 at 1 uM by radiometric method
[2] = target: Serine/threonine-protein kinase B-raf (Homo sapiens) (UniProt P15056); assay: Inhibition of b-Raf at 1 uM by radiometric method
[3] = target: Ephrin type-A receptor 1 (Homo sapiens) (UniProt P21709); assay: Inhibition of EPHA1 at 1 uM by radiometric method
[4] = target: Phosphorylase b kinase gamma catalytic chain, skeletal muscle/heart isoform (Homo sapiens) (UniProt Q16816); assay: Inhibition of PHKG1 at 1 uM by KINOMEscan binding assay
[5] = target: Mitogen-activated protein kinase kinase kinase kinase 5 (Homo sapiens) (UniProt Q9Y4K4); assay: Inhibition of MAP4K5 at 1 uM by KINOMEscan binding assay
[6] = target: T1, Platelet-derived growth factor receptor beta (Homo sapiens, UniProt P09619); assay: Inhibition of PDGFRbeta by radiometric method
[7] = target: Tyrosine-protein kinase receptor UFO (Homo sapiens) (UniProt P30530); assay: Inhibition of AXL at 1 uM by KINOMEscan binding assay
[8] = target: ALK tyrosine kinase receptor (Homo sapiens) (UniProt Q9UM73); assay: Inhibition of ALK at 1 uM by radiometric method
[9] = target: Macrophage colony-stimulating factor 1 receptor (Homo sapiens, UniProt P07333); assay: Inhibition of CSF1R by radiometric method
[10] = target: 3-phosphoinositide-dependent protein kinase 1 (Homo sapiens) (UniProt O15530); assay: Inhibition of PDK1 at 1 uM by radiometric method
[11] = target: Mast/stem cell growth factor receptor Kit (Homo sapiens, UniProt P10721); assay: Inhibition of c-Kit at 1 uM by radiometric method
[12] = target: Proto-oncogene tyrosine-protein kinase receptor Ret (Homo sapiens) (UniProt P07949); assay: Inhibition of RET at 1 uM by KINOMEscan binding assay
[13] = target: Rhodopsin kinase GRK7 (Homo sapiens) (UniProt Q8WTQ7); assay: Inhibition of GRK7 at 1 uM by KINOMEscan binding assay
[14] = target: High affinity nerve growth factor receptor (Homo sapiens) (UniProt P04629); assay: Inhibition of TRK at 1 uM by KINOMEscan binding assay
[15] = target: Serine/threonine-protein kinase Chk1 (Homo sapiens) (UniProt O14757); assay: Inhibition of CHK1 at 1 uM by radiometric method
[16] = target: PI3K p110 beta/p85 alpha (Homo sapiens) (UniProt P27986+P42338); assay: Inhibition of PI3K (p110beta/p85-alpha) at 1 uM by radiometric method; format: protein-complex assay
[17] = target: Hepatocyte growth factor receptor (Homo sapiens) (UniProt P08581); assay: Inhibition of c-Met at 1 uM by radiometric method
[18] = target: RAF proto-oncogene serine/threonine-protein kinase (Homo sapiens) (UniProt P04049); assay: Inhibition of c-Raf at 1 uM by radiometric method
[19] = target: Serine/threonine-protein kinase mTOR (Homo sapiens) (UniProt P42345); assay: Inhibition of mTOR at 1 uM by radiometric method
[20] = target: Tyrosine-protein kinase Mer (Homo sapiens) (UniProt Q12866); assay: Inhibition of MERTK at 1 uM by KINOMEscan binding assay
[21] = target: Cyclin-dependent kinase 2/cyclin A (Homo sapiens) (UniProt P24941+P20248+P78396); assay: Inhibition of CDK2/cyclinA at 1 uM by radiometric method; format: protein-complex assay
HCT-116 = assay: Antiproliferative activity against human HCT116 cells after 72 hrs by cell titer 96 assay; format: functional, cell-based; conditions: HCT-116, 72 h
[22] = system: Epidermal growth factor receptor (Homo sapiens), P00533 [T790M]; assay: Inhibition of EGFR T790M mutant at 1 uM by radiometric method; format: protein assay
[23] = target: Phosphatidylinositol 5-phosphate 4-kinase type-2 gamma (Homo sapiens) (UniProt Q8TBX8); assay: Inhibition of PIP5K2C at 1 uM by KINOMEscan binding assay
[24] = target: T2, Aurora kinase A (Homo sapiens) (UniProt O14965); assay: Inhibition of aurora A in human HCT116 cells assessed as reduction of phosphorylated aurora A at Thr288 level measured at 1.25 to 40 uM after 3 hrs by Western blot analysis; format: cell-based; conditions: HCT-116
T2 sequence (whole entry): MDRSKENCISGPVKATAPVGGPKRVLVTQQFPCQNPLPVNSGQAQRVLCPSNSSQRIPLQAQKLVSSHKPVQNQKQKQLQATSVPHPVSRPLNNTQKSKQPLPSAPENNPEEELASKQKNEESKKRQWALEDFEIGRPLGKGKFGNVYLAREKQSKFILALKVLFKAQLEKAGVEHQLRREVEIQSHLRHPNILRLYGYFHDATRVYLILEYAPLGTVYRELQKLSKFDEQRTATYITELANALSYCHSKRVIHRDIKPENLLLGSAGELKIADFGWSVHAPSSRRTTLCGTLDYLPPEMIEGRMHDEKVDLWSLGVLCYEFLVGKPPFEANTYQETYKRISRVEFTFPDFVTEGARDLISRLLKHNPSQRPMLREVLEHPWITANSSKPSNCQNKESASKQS
In short: (§1)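 HCT-116 cells were synchronized at G2/M with 200 ng/mL nocodazole for 17 h, then given inhibitor for a further 3.0 h. Cells were PBS-washed, boiled in 2× SDS sample buffer, and run on SDS-PAGE with immunoblotting. Rabbit antibodies detected pT288 Aurora A, total Aurora A, pS10 histone H3 and total H3; β-actin served as loading control.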

[25] = target: PI3-kinase p110-alpha/p85-alpha (Homo sapiens) (UniProt P27986+P42336); assay: Inhibition of PI3K (p110alpha/p85-alpha) at 1 uM by radiometric method; format: protein-complex assay
[26] = target: Receptor-type tyrosine-protein kinase FLT3 (Homo sapiens) (UniProt P36888); assay: Inhibition of FLT3 at 1 uM by radiometric method
[27] = target: T2, Aurora kinase A (Homo sapiens); assay: Inhibition of aurora A in human HCT116 cells assessed as reduction of phosphorylated histone H3 at ser10 level measured at 10 uM after 3 hrs by Western blot analysis; format: cell-based; conditions: HCT-116; in short: as §1
[28] = target: T1, Platelet-derived growth factor receptor beta; assay: Inhibition of PDGFRbeta at 1 uM by radiometric method
[29] = target: Vascular endothelial growth factor receptor 2 (Homo sapiens, UniProt P35968); assay: Inhibition of VEGFR2 at 1 uM by radiometric method
[30] = target: Cyclin-dependent kinase 1 (Homo sapiens) (UniProt P06493); assay: Inhibition of CDC2 at 1 uM by radiometric method
HT-29 = assay: Antiproliferative activity against human HT-29 cells after 72 hrs by cell titer 96 assay; format: functional, cell-based; conditions: HT-29, 72 h

T1 sequence (P09619 whole entry): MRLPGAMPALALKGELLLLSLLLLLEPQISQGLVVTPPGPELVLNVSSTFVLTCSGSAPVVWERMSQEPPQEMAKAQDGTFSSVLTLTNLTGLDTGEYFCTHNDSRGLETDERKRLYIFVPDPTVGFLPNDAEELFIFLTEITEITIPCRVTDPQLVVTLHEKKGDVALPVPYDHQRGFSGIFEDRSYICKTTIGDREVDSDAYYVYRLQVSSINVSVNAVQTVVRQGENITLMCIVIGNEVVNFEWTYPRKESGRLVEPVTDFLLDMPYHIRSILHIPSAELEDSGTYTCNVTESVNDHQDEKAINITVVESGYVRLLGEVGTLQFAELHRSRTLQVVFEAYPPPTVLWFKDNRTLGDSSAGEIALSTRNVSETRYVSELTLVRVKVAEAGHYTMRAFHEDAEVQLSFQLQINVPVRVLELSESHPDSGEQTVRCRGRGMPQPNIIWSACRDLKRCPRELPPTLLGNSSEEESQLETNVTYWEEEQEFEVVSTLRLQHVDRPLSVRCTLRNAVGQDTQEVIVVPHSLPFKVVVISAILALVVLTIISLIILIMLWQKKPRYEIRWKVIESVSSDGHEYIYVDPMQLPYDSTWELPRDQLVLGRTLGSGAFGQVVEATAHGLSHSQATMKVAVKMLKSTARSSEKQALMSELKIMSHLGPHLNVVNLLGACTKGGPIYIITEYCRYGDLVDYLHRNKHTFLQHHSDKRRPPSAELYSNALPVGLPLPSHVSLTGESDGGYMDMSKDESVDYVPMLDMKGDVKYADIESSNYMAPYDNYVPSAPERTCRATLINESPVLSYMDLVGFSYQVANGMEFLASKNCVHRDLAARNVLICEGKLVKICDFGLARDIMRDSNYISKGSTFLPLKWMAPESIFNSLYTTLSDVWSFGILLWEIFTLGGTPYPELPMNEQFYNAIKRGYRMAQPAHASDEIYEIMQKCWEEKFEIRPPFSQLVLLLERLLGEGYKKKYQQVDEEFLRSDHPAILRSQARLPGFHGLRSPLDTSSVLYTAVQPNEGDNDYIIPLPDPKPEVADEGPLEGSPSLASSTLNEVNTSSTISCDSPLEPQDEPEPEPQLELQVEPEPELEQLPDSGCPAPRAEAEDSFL
Mast/stem cell growth factor receptor Kit, sequence (P10721 whole entry): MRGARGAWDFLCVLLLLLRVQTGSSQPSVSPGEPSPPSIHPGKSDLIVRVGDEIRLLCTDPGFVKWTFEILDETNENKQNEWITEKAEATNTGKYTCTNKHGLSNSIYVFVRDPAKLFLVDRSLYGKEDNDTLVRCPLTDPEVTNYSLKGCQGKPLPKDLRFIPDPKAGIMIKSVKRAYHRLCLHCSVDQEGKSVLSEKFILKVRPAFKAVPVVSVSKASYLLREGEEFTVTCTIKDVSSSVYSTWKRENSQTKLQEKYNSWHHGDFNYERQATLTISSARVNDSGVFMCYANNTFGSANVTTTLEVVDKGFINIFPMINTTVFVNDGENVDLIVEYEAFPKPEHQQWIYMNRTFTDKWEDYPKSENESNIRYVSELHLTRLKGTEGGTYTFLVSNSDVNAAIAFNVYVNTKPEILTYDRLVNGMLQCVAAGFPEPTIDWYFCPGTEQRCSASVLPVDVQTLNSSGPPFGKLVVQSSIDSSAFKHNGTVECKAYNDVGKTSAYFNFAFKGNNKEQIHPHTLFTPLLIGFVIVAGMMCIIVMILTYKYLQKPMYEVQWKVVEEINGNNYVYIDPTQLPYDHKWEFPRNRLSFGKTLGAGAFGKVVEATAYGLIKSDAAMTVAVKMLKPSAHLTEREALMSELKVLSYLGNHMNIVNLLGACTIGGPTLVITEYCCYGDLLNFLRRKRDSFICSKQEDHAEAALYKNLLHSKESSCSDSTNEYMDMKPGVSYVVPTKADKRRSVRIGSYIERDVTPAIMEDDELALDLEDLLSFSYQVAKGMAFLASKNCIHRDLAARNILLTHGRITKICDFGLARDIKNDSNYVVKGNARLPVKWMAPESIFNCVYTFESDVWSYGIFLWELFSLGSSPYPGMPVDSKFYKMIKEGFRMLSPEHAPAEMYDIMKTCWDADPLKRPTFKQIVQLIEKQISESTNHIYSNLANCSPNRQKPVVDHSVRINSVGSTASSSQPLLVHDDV
ALK tyrosine kinase receptor (Homo sapiens), sequence (Q9UM73 19-1620 limits assumed): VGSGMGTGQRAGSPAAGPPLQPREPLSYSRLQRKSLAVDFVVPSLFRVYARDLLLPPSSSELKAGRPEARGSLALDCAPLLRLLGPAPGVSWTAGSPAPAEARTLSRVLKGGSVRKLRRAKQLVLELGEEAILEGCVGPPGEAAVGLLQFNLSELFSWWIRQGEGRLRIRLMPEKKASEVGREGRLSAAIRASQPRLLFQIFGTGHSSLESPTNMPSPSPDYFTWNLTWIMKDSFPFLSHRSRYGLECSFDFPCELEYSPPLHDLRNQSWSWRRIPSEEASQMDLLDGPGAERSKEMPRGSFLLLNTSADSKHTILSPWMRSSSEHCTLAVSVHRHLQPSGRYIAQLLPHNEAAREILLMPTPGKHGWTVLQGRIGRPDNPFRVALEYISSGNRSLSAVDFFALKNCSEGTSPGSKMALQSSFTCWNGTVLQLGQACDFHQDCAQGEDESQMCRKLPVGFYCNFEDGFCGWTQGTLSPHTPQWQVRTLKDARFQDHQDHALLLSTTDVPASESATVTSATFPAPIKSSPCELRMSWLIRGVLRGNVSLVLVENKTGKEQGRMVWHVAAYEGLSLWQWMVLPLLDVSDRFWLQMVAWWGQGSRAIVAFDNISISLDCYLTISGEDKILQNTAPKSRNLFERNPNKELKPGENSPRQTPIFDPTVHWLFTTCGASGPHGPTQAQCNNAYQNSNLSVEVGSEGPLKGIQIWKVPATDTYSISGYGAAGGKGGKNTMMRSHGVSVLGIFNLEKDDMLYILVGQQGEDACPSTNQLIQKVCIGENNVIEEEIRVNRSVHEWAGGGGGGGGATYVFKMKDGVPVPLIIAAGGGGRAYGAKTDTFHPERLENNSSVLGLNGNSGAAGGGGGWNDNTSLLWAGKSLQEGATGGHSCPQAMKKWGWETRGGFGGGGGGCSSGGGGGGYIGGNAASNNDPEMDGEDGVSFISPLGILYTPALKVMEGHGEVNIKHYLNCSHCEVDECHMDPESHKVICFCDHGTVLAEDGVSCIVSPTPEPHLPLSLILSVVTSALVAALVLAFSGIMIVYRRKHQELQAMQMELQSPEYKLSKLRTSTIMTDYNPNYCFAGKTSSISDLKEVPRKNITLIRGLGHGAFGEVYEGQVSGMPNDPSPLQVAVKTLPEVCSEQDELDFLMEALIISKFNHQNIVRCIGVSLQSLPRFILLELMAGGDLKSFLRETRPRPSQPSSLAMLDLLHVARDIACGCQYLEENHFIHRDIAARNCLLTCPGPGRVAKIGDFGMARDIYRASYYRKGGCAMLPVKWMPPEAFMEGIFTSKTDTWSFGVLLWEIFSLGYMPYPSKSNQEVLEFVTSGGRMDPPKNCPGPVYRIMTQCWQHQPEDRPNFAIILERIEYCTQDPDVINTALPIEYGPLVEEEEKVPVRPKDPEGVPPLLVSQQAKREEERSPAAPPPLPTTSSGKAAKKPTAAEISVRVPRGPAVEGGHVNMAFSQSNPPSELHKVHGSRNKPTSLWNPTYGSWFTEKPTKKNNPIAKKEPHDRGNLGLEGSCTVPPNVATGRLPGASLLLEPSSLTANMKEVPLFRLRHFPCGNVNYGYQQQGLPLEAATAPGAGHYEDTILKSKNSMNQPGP
Receptor-type tyrosine-protein kinase FLT3 (Homo sapiens), sequence (P36888 whole entry): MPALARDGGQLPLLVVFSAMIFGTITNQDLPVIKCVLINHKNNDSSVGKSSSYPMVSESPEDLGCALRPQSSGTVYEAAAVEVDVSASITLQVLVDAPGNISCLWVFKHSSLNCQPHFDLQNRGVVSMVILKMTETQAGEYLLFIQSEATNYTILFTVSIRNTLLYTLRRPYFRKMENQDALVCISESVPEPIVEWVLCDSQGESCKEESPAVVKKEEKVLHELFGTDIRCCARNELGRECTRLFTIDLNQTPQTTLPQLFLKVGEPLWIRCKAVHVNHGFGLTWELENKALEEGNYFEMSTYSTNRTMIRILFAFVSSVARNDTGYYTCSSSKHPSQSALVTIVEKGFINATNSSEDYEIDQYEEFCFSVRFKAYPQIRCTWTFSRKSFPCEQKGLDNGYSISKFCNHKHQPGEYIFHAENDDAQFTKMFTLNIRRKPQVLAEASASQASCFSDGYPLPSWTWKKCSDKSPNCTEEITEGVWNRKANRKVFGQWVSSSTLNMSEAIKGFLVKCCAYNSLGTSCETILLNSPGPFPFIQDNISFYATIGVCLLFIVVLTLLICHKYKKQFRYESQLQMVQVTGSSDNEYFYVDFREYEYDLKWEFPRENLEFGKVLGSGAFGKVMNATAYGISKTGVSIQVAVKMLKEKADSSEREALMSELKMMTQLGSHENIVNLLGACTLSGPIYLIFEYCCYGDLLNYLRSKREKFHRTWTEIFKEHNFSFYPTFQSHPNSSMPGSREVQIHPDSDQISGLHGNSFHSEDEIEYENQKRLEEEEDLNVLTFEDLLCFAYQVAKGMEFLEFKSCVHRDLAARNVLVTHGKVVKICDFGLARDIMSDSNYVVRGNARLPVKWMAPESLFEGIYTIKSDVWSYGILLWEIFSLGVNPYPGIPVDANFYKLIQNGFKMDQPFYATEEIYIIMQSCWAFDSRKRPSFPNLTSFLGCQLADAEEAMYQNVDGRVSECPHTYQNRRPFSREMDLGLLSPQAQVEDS
Cyclin-dependent kinase 1 (Homo sapiens), sequence (P06493 whole entry, looked up): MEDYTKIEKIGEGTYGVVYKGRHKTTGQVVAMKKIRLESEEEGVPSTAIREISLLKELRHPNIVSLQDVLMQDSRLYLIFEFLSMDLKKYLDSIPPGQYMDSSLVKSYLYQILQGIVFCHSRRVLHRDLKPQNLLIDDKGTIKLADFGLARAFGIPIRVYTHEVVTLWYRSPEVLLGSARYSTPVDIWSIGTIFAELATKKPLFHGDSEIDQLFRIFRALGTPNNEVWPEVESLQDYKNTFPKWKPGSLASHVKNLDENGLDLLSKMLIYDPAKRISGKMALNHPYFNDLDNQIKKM

inhibition [1]	inhibition [2]	inhibition [3]	residual activity [4]	residual activity [5]	IC50 [6]	residual activity [7]	inhibition [8]	IC50 [9]	inhibition [10]	inhibition [11]	residual activity [12]	residual activity [13]	residual activity [14]	inhibition [15]	inhibition [16]	inhibition [17]	inhibition [18]	inhibition [19]	residual activity [20]	Compound	other results
4%	-1%	29%	< 10%	< 10%	> 1 µM	< 10%	80%	> 1 µM	24%	41%	< 10%	< 10%	< 10%	10%	1%	32%	-8%	9%	< 10%	CCOC(=O)CCc1c(/C=C2\C(=O)Nc3ccc(NS(=O)(=O)c4ccccc4)cc32)[nH]c2c1C(=O)CCC2	inhibition [21]: 71%; IC50 (HCT-116): 3.74 µM; inhibition [22]: 14%; residual activity [23]: < 10%; inhibition [24]: Active; inhibition [25]: 11%; inhibition [26]: 97%; inhibition [27]: Active; inhibition [28]: 47%; inhibition [29]: 74%; inhibition [30]: 33%; IC50 (HT-29): 3.23 µM
11%	2%	24%	< 10%	< 10%	< 1 µM	< 10%	85%	< 1 µM	11%	65%	< 10%	< 10%	< 10%	58%	-2%	32%	-7%	25%	< 10%	CN(C)CCCc1c(/C=C2\C(=O)Nc3ccc(NS(=O)(=O)c4ccccc4)cc32)[nH]c2c1C(=O)CCC2	inhibition [21]: 46%; IC50 (HCT-116): 3.69 µM; inhibition [22]: 8%; residual activity [23]: < 10%; inhibition [24]: inactive; inhibition [25]: 5%; inhibition [26]: 95%; inhibition [27]: Active; inhibition [28]: 70%; inhibition [29]: 51%; inhibition [30]: 12%; IC50 (HT-29): 2.97 µM
